In ChEMBL document CHEMBL1154778, “Synthesis and biological evaluation of C-5 methyl substituted 4-arylthio and 4-aryloxy-3-Iodopyridin-2(1H)-one type anti-HIV agents” (J Med Chem, 2009):

Experiments:
[1] = test system: Human immunodeficiency virus 1; assay: Antiviral activity against HIV1 HXB2 harboring Y181C mutant reverse transcriptase infected in human MT4 cells after 5 days by MTT assay; format: functional, organism-based; conditions: Human immunodeficiency virus 1, HXB2, MT4, 120 h
Method in brief: (§1)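 Mutant viruses were made by recombining the mutant PR-RT sequence into a PR-RT-deleted HIV-1 HXB2 proviral clone. MT4 cells were grown in RPMI 1640 with 10% FCS and antibiotics. Virus at 200 CCID50/well and 30000 cells/well were incubated with varied compound concentrations for 5 days at 37 °C, 5% CO2. MTT viability gave IC50, the concentration giving 50% infection versus the drug-free control.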

[2] = Selectivity index, ratio of CC50 for human MT4 cells to IC50 for HIV-1 LAI harboring wild type reverse transcriptase infected in human MT4 cells; format: functional
Method in brief: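 Cytotoxicity was measured in mock-infected MT4 cultures (30000 cells/well) given the same compound concentration range, run in parallel with the infected cultures for 5 days at 37 °C, 5% CO2, with MTT viability. CC50 was the concentration reducing viability by 50% versus the drug-free control. SI was CC50 divided by IC50 against HIV-1 LAI.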

[3] = test system: Human immunodeficiency virus 1; assay: Antiviral activity against HIV1 HXB2 harboring Y188L mutant reverse transcriptase infected in human MT4 cells after 5 days by MTT assay; format: functional, organism-based; conditions: Human immunodeficiency virus 1, HXB2, MT4, 120 h; method in brief: as §1
[4] = test system: Human immunodeficiency virus 1; assay: Antiviral activity against HIV-1 LAI harboring wild type reverse transcriptase infected in human MT4 cells after 5 days by MTT assay; format: functional, organism-based; conditions: Human immunodeficiency virus 1, LAI, MT4, 120 h
Method in brief: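 MT4 cells were kept in RPMI 1640 with 10% fetal calf serum and antibiotics at 37 °C, 5% CO2. A range of compound concentrations was incubated with HIV-1 LAI at 200 CCID50/well and 30000 MT4 cells/well for 5 days at 37 °C. Cell viability was read by MTT, and IC50 was the concentration giving 50% infection versus the drug-free control.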

[5] = test system: Human immunodeficiency virus 1; assay: Antiviral activity against HIV1 HXB2 harboring K103N mutant reverse transcriptase infected in human MT4 cells after 5 days by MTT assay; format: functional, organism-based; conditions: Human immunodeficiency virus 1, HXB2, MT4, 120 h; method in brief: as §1

Row | Compound | IC50 [1] | Ratio CC50/IC50 [2] | IC50 [3] | IC50 [4] | IC50 [5]
1 | Cc1cc(C)cc(Oc2c(CSCc3cccc(C#N)c3)c(C)[nH]c(=O)c2I)c1 | 6.3 nM | 19953 | 794 nM | 3.16 nM | 1.58 nM
2 | Cc1cc(C)cc(Oc2c(CN3CC=CC3)c(C)[nH]c(=O)c2I)c1 | 50.1 nM | 15848 | 125 nM | 3.98 nM | 7.94 nM
3 | CCOCc1c(C)[nH]c(=O)c(I)c1Sc1cc(C)cc(C)c1 | 31.6 nM | 50119 | 251 nM | 1.99 nM | 1.25 nM
4 | Cc1cc(C)cc(Oc2c(CN3CCCC(C(N)=O)C3)c(C)[nH]c(=O)c2I)c1 (configuration not stated) | – | >10000 | – | 10 nM | –
5 | Cc1cc(C)cc(Oc2c(COCCO)c(C)[nH]c(=O)c2I)c1 | 31.6 nM | >50119 | 501 nM | 1.99 nM | 39.8 nM
6 | CCOCc1c(C)[nH]c(=O)c(I)c1Oc1cc(C)cc(C)c1 | 6.3 nM | >158489 | 125 nM | 0.63 nM | 6.3 nM
7 | COCCOCc1c(C)[nH]c(=O)c(I)c1Oc1cc(C)cc(C)c1 | 10 nM | >63096 | 158 nM | 1.58 nM | 50.1 nM
8 | Cc1cc(C)cc(Oc2c(CSCc3cccs3)c(C)[nH]c(=O)c2I)c1 | 19.9 nM | >39811 | 39.8 nM | 2.51 nM | 1 nM
9 | Cc1cc(C)cc(Oc2c(Cn3ncc4ccccc43)c(C)[nH]c(=O)c2I)c1 | – | >3981 | – | 7.9 nM | –
10 | Cc1cc(C)cc(Oc2c(Cn3ccnn3)c(C)[nH]c(=O)c2I)c1 | 31.6 nM | >39810 | 79.4 nM | 2.51 nM | 7.94 nM
11 | Cc1cc(C)cc(Oc2c(Cn3ccnc3Br)c(C)[nH]c(=O)c2I)c1 | – | >3981 | – | 7.9 nM | –
12 | Cc1cc(C)cc(Sc2c(Cn3ccnc3)c(C)[nH]c(=O)c2I)c1 | 7.9 nM | 15849 | 50.1 nM | 1.25 nM | 0.79 nM
13 | Cc1cc(C)cc(Sc2c(Cn3nc(C)nc3C)c(C)[nH]c(=O)c2I)c1 | 39.8 nM | >31623 | 158 nM | 3.16 nM | 31.6 nM
14 | Cc1cc(C)cc(Sc2c(Cn3cnc(C)n3)c(C)[nH]c(=O)c2I)c1 | 15.8 nM | >125893 | 100 nM | 0.79 nM | 1.99 nM
15 | CNC(=O)CSCc1c(C)[nH]c(=O)c(I)c1Sc1cc(C)cc(C)c1 | 39.8 nM | >63096 | 794 nM | 1.58 nM | 3.98 nM
16 | Cc1cc(C)cc(Sc2c(Cn3ncnc3C)c(C)[nH]c(=O)c2I)c1 | 31.6 nM | >12589 | 316 nM | 1.99 nM | 15.8 nM
17 | CCOC(=O)CC1CN(Cc2c(C)[nH]c(=O)c(I)c2Sc2cc(C)cc(C)c2)CCO1 (configuration not stated) | 25.1 nM | 25119 | 50 nM | 2.51 nM | 0.62 nM
18 | Cc1cc(C)cc(Sc2c(CN(C)CCC#N)c(C)[nH]c(=O)c2I)c1 | 63 nM | >31623 | 1000 nM | 2.51 nM | 6.3 nM
19 | Cc1cc(C)cc(Sc2c(CN3CCN(C(=O)c4ccco4)CC3)c(C)[nH]c(=O)c2I)c1 | – | 398 | – | 10 nM | –
20 | Cc1cc(C)cc(Sc2c(CNC=O)c(C)[nH]c(=O)c2I)c1 | 31.6 nM | >79433 | 199 nM | 1.25 nM | 1.25 nM

Row | Compound | IC50 [1] | Ratio CC50/IC50 [2] | IC50 [3] | IC50 [4] | IC50 [5]
21 | Cc1cc(C)cc(Sc2c(Cn3cccc3)c(C)[nH]c(=O)c2I)c1 | 31.6 nM | 19953 | 158 nM | 2.51 nM | 1 nM
22 | Cc1cc(C)cc(Sc2c(Cn3nc(-c4ccco4)nc3C)c(C)[nH]c(=O)c2I)c1 | 31.6 nM | >50119 | 31.6 nM | 1.99 nM | 12.5 nM
23 | Cc1cc(C)cc(Sc2c(CSCCc3cnccn3)c(C)[nH]c(=O)c2I)c1 | 31.6 nM | >39811 | 199 nM | 1.99 nM | 5.01 nM
24 | COCC1CN(Cc2c(C)[nH]c(=O)c(I)c2Sc2cc(C)cc(C)c2)CCO1 (configuration not stated) | 25.1 nM | >50119 | 125 nM | 1.25 nM | 1 nM
25 | Cc1cc(C)cc(Sc2c(CN3CCOC(CCO)C3)c(C)[nH]c(=O)c2I)c1 (configuration not stated) | 31.6 nM | 31623 | 199 nM | 1.58 nM | 1.58 nM
26 | Cc1cc(C)cc(Sc2c(Cn3cccc3C#N)c(C)[nH]c(=O)c2I)c1 | – | >31623 | – | 1 nM | –
27 | Cc1cc(C)cc(Sc2c(Cn3cnc(C)c3C#N)c(C)[nH]c(=O)c2I)c1 | 31.6 nM | >79433 | 100 nM | 1.25 nM | 1.25 nM
28 | Cc1cc(C)cc(Sc2c(CN3CCOCC3)c(C)[nH]c(=O)c2I)c1 | 31.6 nM | 7943 | 158 nM | 1.25 nM | 1.25 nM
29 | Cc1cc(C)cc(Sc2c(CN3CCOC(CC#N)C3)c(C)[nH]c(=O)c2I)c1 (configuration not stated) | 25.1 nM | 25119 | 100 nM | 1.58 nM | 1 nM
30 | CCOC(=O)CSCc1c(C)[nH]c(=O)c(I)c1Oc1cc(C)cc(C)c1 | – | >10000 | – | 10 nM | –
31 | Cc1cc(C)cc(Oc2c(Cn3cnc(C)n3)c(C)[nH]c(=O)c2I)c1 | 31.6 nM | >25118 | 125 nM | 3.98 nM | 15.8 nM
32 | CNC(=O)CSCc1c(C)[nH]c(=O)c(I)c1Oc1cc(C)cc(C)c1 | 19.9 nM | >60096 | 158 nM | 1.58 nM | 3.98 nM
33 | Cc1cc(C)cc(Oc2c(Cn3cncn3)c(C)[nH]c(=O)c2I)c1 | 10 nM | >50118 | 100 nM | 1.99 nM | 3.98 nM
34 | Cc1cc(C)cc(Sc2c(CN)c(C)[nH]c(=O)c2I)c1 | 794 nM | – | > 10000 nM | 19.9 nM | 158 nM
35 | Cc1cc(C)cc(Sc2c(Cn3ccnc3C#N)c(C)[nH]c(=O)c2I)c1 | – | >31623 | – | 1 nM | –
36 | Cc1cc(C)cc(Sc2c(Cn3cncn3)c(C)[nH]c(=O)c2I)c1 | 7.94 nM | >25119 | 125 nM | 1 nM | 1 nM
37 | CCSCc1c(C)[nH]c(=O)c(I)c1Sc1cc(C)cc(C)c1 | 31.6 nM | >15849 | 630 nM | 3.16 nM | 5.01 nM
38 | Cc1cc(C)cc(Sc2c(Cn3ccnn3)c(C)[nH]c(=O)c2I)c1 | 10 nM | >50119 | 50.1 nM | 1.99 nM | 1 nM
39 | Cc1cc(C)cc(Sc2c(CN3CCOC(CN(C)C)C3)c(C)[nH]c(=O)c2I)c1 (configuration not stated) | 158 nM | >5012 | 1000 nM | 5.01 nM | –
